The source made the active and inactive calls. The calls are words filed in the database; no cut-off is given here.
How the values were obtained:
[1] = test system: THP-1; assay: Cytotoxicity against human THP-1 monocytes assessed as LDH release at 0.001 to 1000 nM incubated for 24 hrs in absence of LPS by LDH assay; assay type: toxicity, cell-based; conditions: thp-1, 24 h, 1 µM, dose 0.001-1000 nM
Procedure, shortened: (§1)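 THP-1-Lucia monocytes (1 × 10⁵/well) exposed 24 h to compound without LPS (1 pM upward; 0.1% ethanol vehicle). Supernatant LDH absorbance at 490 nm with 690 nm background; 2% Triton X-100 lysis defined maximum release, untreated cells spontaneous release; expressed as % LDH release relative to LPS ± SEM, n = 3.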

[2] = test system: THP-1; assay: Anti-inflammatory activity against human THP-1 monocytes assessed as […] in LPS-induced IL-8 release at 1 nM by multiplex chemiluminescence detection method; assay type: functional, cell-based
Procedure, shortened: (§2)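 THP-1-Lucia NF-κB monocytes (1 × 10⁵/well, 0.1% FBS medium) pretreated 30 min with compound (ethanol stock, final 0.1% ethanol vehicle), then 50 ng/mL LPS for 24 h.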

[3] = organism: Mus musculus; assay: Anti-inflammatory activity in zymosan-induced C57BL/6J mouse model of peritonitis assessed as change in monocyte cell count; assay type: functional, organism-based
[4] = test system: Mus musculus; assay: (§3) Anti-inflammatory activity in zymosan-induced C57BL/6J mouse model of peritonitis assessed as maximal response at 6 ug/kg, ip treated 30 mins prior to zymosan administration and once again 1 hr after zymosan administration and measured 24 hrs post zymosan injection by flow cytometry analysis (reference value: 100 %); assay type: functional; conditions: dose 6 µg/kg; time 24.5 hrs
Procedure, shortened: (§4)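 Male C57BL/6J mice (9 weeks) given zymosan 1 mg/mouse ip (40 mg/kg); compound (2 or 6 μg/kg) or dexamethasone (1 mg/kg) ip 30 min before and 1 h after zymosan. Peritoneal lavage 24 h post-zymosan; cells counted with Turk's solution, stained Ly6G/F4/80/CD11b, PMN as Ly6G⁺ by flow cytometry; % of vehicle + zymosan maximal response; n = 5 mice/group, one-way ANOVA.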

[5] = test system: Mus musculus; assay: Anti-inflammatory activity in zymosan-induced C57BL/6J mouse model of peritonitis assessed as reduced neutrophil influx at 6 ug/kg, ip treated 30 mins prior to zymosan administration (reference value: 100 %); set-up: scale not given: the % may be the effect or the level left; conditions: 0.5 h
[6] = organism: Mus musculus; assay: Anti-inflammatory activity in zymosan-induced C57BL/6J mouse model of peritonitis assessed as change in polymorphonuclear cell count; assay type: functional, organism-based; procedure, shortened: as §4
[7] = organism: Mus musculus; assay: Anti-inflammatory activity in zymosan-induced C57BL/6J mouse model of peritonitis assessed as change in macrophage cell count; assay type: functional, organism-based
[8] = test system: Mus musculus; assay: Anti-inflammatory activity in C57BL/6J mouse model of carrageenan-induced paw edema assessed as reduction in paw swelling at 2 ug/kg, ip administered 30 mins prior to carrageenan injection; assay type: functional, organism-based; conditions: dose 2.0 µg/kg
Procedure, shortened: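 Male C57BL/6 mice dosed 30 min before intraplantar 50 μL 1% carrageenan (saline in contralateral paw); test compound 2 μg/kg ip, naproxen 50 mg/kg po. Paw thickness difference tracked over time (to 72 h) with a lever gauge as edema index; mean ± SEM, n = 3 mice/group.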

[9] = test system: THP-1; assay: Cytoprotection against LPS-stimulated human THP-1 monocytes toxicity assessed as fold reduction in LDH release at 0.001 to 1000 nM incubated for 24 hrs by LDH assay; assay type: functional; conditions: dose 0.001-1000 nM
Procedure, shortened: (§5)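 Supernatant LDH read at 490 nm minus 690 nm background; maximum release from 2% Triton X-100 lysis; expressed as % LDH release relative to LPS ± SEM, n = 3.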

[10] = test system: Mus musculus; assay: as §3, with “total number of polymorphonuclear cells” for “maximal response”, “4.7 +/- 0.5 x10^6 /ml)” for “100 %)”; assay type: functional; conditions: dose 6 µg/kg; time 24.5 hrs; procedure, shortened: as §4
[11] = molecular target: T1, Nuclear factor NF-kappa-B complex (Homo sapiens) (UniProt Q00653+P19838+Q04206); assay: Inhibition of TNFalpha-stimulated NF-kappaB activity (unknown origin) expressed in mouse primary smooth muscle cells at 1 nM pretreated for 30 mins followed by TNFalpha stimulation and incubated for 24 hrs by SEAP reporter gene assay; assay type: cell-based; conditions: THP-1, time 24.5 hrs
Procedure, shortened: (§6)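 Mouse primary vascular SMCs in DMEM with 25 mM glucose, serum-restricted (1% FBS) 24 h, transfected 24 h with pNF-κB-SEAP, pretreated 30 min, then TNF-α 1 ng/mL for 24 h; 0.1% ethanol vehicle. Secreted alkaline phosphatase measured in supernatant; fold change vs vehicle, mean ± SEM of 6–8 independent experiments.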

[12] = test system: THP-1; assay: Anti-inflammatory activity against human THP-1 monocytes assessed as reduction in LPS-induced IFNgamma release at 1 pM pretreated for 30 mins followed LPS stimulation and measured after 24 hrs by multiplex chemiluminescence detection method; assay type: functional, cell-based; conditions: time 24.5 hrs; procedure, shortened: as §2
[13] = test system: THP-1; assay: Cytotoxicity against human THP-1 monocytes assessed as LDH release at 1 pM incubated for 24 hrs in absence of LPS by LDH assay; assay type: toxicity, cell-based; conditions: thp-1, 24 h; procedure, shortened: as §1
[14] = test system: Mus musculus; assay: as §3, with “1 mg/kg,” for “6 ug/kg,”; assay type: functional; conditions: time 24.5 hrs; procedure, shortened: as §4
[15] = test system: THP-1; assay: Cytotoxicity against human THP-1 monocytes assessed as LDH release at 1 uM incubated for 24 hrs in absence of LPS by LDH assay; assay type: toxicity, cell-based; conditions: thp-1, 24 h; procedure, shortened: as §1
[16] = test system: Mus musculus; assay: Anti-inflammatory activity in zymosan-induced C57BL/6J mouse model of peritonitis assessed as reduced neutrophil influx at 11 mg/kg, ip treated 1 hr prior to zymosan administration (reference value: 100 %); assay type: functional; set-up: scale not given: the % may be the effect or the level left
[17] = test system: THP-1; assay: Cytoprotection against LPS-stimulated human THP-1 monocytes toxicity assessed as reduction LDH release at 1 uM incubated for 24 hrs by LDH assay; assay type: functional; procedure, shortened: as §5
[18] = molecular target: T1, Nuclear factor NF-kappa-B complex (Homo sapiens); assay: Inhibition of LPS-induced NF-kappaB activation in human THP-1 monocytes expressing luciferase gene at 0.01 to 100 nM pretreated for 30 mins followed by LPS stimulation and measured after 24 hrs by bioluminescence analysis; assay type: cell-based; conditions: dose 0.01-100 nM, time 24.5 hr
Procedure, shortened: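 Secreted luciferase in supernatant read with QUANTI-Luc by bioluminescence, normalized to BCA protein (lum/abs ratio, two replicates), expressed as % of LPS response; mean ± SEM, n = 3.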

[19] = test system: THP-1; assay: Anti-inflammatory activity against human THP-1 monocytes assessed as reduction in LPS-induced IFNgamma release pretreated for 30 mins followed LPS stimulation and measured after 24 hrs by multiplex chemiluminescence detection method; assay type: functional, cell-based; procedure, shortened: as §2
[20] = test system: THP-1; assay: Anti-inflammatory activity against human THP-1 monocytes assessed as reduction in LPS-induced IFNgamma release at 0.01 nM to 100 nM pretreated for 30 mins followed LPS stimulation and measured after 24 hrs by multiplex chemiluminescence detection method; assay type: functional; conditions: time 24.5 hrs; procedure, shortened: as §2
[21] = test system: THP-1; assay: Anti-inflammatory activity against human THP-1 monocytes assessed as reduction in LPS-induced IL-1beta release at 0.01 nM to 100 nM pretreated for 30 mins followed LPS stimulation and measured after 24 hrs by multiplex chemiluminescence detection method; assay type: functional; conditions: time 24.5 hrs; procedure, shortened: as §2
[22] = test system: HEK293; assay: Agonist activity at ALX/FPR2 receptor (unknown origin) expressed in HEK-293 cells assessed as increase in calcium flux at 0.01 to 100 nM by Fluo-4 staining based assay; assay type: cell-based; conditions: Homo sapiens, filed as agonist, dose 0.01-100 nM
Procedure, shortened: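 HEK-293 cells stably double-transfected with ALX/FPR2 and Gαq (Geneticin 500 and Hygromycin 100 μg/mL selection); wild-type HEK-293 as specificity control. Cultured 18 h, loaded with Fluo-4 (37 °C, 1 h), compounds injected in-reader (10 pM–100 nM). Baseline-to-peak calcium fluorescence difference expressed as % of LXA₄ peak; ATP 1 μM and W-peptide 2 nM positive controls; n = 3 independent experiments.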

[23] = test system: THP-1; assay: Induction of phagocytosis in human THP-1-MF0 macrophages at 100 nM pretreated for 30 mins followed by fluorescently labeled Escherichia coli derived bio-particles addition and measured after 2 hrs; assay type: functional, cell-based; conditions: time 2.5 hrs
Procedure, shortened: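 THP-1 monocytes differentiated with 16 nM PMA 48 h plus 24 h rest; 1 × 10⁵ macrophages/well in 0.1% serum adhered 1.5 h, treated 30 min (1 fM–1 μM), medium replaced with fluorescent E. coli bioparticles for 2 h at 37 °C in dark; trypan blue quench 1 min; bottom-read fluorescence Ex480/Em520; fold change vs vehicle, n = 3.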

[24] = molecular target: T1, Nuclear factor NF-kappa-B complex (Homo sapiens); assay: Inhibition of TNFalpha-stimulated NF-kappaB activity (unknown origin) expressed in mouse primary smooth muscle cells at 0.1 nM pretreated for 30 mins followed by TNFalpha stimulation and incubated for 24 hrs by SEAP reporter gene assay; assay type: cell-based; conditions: time 24.5 hrs; procedure, shortened: as §6

T1 sequence (P19838 whole entry, looked up): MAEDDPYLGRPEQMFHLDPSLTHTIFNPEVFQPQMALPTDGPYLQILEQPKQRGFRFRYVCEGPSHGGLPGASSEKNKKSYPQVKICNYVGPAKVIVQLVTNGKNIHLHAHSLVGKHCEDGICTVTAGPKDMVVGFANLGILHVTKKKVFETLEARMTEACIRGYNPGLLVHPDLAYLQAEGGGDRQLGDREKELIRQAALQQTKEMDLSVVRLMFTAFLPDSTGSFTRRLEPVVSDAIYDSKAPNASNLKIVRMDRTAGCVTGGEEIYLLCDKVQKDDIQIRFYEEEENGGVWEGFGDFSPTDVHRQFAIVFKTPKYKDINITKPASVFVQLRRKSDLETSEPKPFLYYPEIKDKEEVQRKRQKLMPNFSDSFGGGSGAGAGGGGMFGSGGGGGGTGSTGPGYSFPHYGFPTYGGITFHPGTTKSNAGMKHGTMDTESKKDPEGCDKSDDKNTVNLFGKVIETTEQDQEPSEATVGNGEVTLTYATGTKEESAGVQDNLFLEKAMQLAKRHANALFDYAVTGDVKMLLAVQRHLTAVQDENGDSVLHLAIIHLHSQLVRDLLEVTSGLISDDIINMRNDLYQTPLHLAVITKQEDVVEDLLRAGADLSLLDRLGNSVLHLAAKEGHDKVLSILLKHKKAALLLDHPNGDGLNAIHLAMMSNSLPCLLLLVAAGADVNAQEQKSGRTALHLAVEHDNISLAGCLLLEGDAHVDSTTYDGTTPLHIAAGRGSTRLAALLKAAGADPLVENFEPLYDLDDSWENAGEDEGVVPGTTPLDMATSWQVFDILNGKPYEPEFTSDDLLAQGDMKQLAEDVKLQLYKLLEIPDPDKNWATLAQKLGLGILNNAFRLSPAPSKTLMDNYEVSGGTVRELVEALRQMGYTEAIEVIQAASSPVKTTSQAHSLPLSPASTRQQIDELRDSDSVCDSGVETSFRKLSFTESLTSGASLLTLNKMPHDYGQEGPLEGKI
T1 sequence (Q00653 whole entry, looked up): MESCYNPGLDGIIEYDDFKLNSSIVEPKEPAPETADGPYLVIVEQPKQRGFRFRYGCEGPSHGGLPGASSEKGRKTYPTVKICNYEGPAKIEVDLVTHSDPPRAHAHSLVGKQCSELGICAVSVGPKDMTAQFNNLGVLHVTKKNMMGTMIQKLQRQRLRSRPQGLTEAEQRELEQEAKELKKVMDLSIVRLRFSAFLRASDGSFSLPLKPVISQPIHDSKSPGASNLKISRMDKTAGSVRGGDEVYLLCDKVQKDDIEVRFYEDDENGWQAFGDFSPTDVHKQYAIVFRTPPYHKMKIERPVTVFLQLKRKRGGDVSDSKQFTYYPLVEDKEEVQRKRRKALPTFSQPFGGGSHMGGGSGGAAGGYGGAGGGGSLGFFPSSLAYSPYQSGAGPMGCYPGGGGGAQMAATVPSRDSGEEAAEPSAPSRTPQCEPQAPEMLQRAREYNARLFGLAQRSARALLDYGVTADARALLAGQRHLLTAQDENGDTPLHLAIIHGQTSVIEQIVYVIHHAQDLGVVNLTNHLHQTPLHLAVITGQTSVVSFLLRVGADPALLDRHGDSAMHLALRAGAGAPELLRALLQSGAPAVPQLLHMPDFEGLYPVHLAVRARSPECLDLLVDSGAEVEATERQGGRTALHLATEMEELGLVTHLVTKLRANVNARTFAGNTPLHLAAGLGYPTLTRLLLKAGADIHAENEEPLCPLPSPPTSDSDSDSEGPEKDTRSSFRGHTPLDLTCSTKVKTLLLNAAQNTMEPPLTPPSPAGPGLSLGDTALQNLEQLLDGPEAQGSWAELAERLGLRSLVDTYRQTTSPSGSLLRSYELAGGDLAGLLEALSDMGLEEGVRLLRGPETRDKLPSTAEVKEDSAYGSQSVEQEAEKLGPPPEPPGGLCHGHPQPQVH
T1 sequence (Q04206 whole entry, looked up): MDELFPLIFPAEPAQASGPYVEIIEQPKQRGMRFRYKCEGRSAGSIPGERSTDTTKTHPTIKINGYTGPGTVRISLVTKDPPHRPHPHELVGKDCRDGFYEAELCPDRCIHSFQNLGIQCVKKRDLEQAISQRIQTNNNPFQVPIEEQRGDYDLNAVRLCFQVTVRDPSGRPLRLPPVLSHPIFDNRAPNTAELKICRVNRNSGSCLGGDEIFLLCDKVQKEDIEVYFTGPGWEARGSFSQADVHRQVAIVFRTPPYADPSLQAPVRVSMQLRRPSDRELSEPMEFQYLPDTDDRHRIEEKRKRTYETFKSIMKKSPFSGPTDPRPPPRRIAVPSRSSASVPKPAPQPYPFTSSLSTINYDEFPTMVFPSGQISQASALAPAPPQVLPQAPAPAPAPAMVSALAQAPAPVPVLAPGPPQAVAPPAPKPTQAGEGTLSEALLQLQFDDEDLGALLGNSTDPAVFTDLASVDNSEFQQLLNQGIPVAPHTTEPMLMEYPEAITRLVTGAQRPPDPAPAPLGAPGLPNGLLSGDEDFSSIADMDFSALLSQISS

With `CCCCC[C@H](O)c1nc2ccccc2nc1/C=C/[C@H]1OC(C)(C)O[C@H]1CCCC(=O)OC` the Activity [1] was “Toxic”.
In the case of `CCCCC[C@@H](O)c1nc2ccccc2nc1/C=C/[C@@H](O)[C@@H](O)CCCC(=O)OC`, the Activity [2] is reported as “Active”, the Activity [3] is reported as “inactive” and the Activity [4] is reported as 68%. The Activity [5] was 22.5%, the Activity [6] was “inactive” and the Activity [7] was “inactive”. For the same molecule, the Activity [8] was “Active”, the Activity [1] was “Non-Toxic” and the “fold change (FC)” value [9] was 1.3. For the same molecule, the Activity [10] was 3.2 10^6/ml.
In the case of `CCCCC[C@@H](O)c1ccccc1/C=C/[C@@H](O)[C@@H](O)CCCC(=O)OC`, the inhibition [11] is reported as “Active”, the Activity [12] is reported as “inactive” and the Activity [13] is reported as “Non-Toxic”.
`CCCCCCC[C@H](O)c1nc2ccccc2nc1/C=C/[C@@H](O)[C@@H](O)CCCC(=O)OC` was tested, and the Activity [1] was “Non-Toxic”.
For `C[C@@H]1C[C@H]2[C@@H]3CCC4=CC(=O)C=C[C@]4(C)[C@@]3(F)[C@@H](O)C[C@]2(C)[C@@]1(O)C(=O)CO` [DEXAMETHASONE], the Activity [14] was 51%, the Activity [3] was “inactive” and the Activity [15] was “Non-Toxic”. The Activity [16] was 33.5%, the Activity [6] was “inactive” and the Activity [7] was “inactive”. For the same molecule, the Activity [17] was “inactive”.
For `CCCCC[C@@H](O)c1c(/C=C/[C@@H](O)[C@@H](O)CCCC(=O)OC)nc(C)n1C`, the Activity [13] was “Non-Toxic”.
In the case of `CCC[C@@H](O)c1nc2ccccc2nc1/C=C/[C@@H](O)[C@@H](O)CCCC(=O)OC`, the Imax [18] is reported as 30%, the IC50 [19] is reported as 1 pM and the Imax [20] is reported as 85%. The Activity [1] was “Non-Toxic”.
With `CCCCC[C@@H](O)c1nc2ccccc2nc1/C=C/[C@H]1OC(C)(C)O[C@H]1CCCC(=O)OC` the Activity [8] was “inactive” and the Activity [1] was “Toxic”.
`CCCCC[C@H](O)/C=C/C=C\C=C\C=C\[C@@H](O)[C@@H](O)CCCC(=O)O` [LIPOXIN A4] was tested, and the Activity [2] was “Active”, the Imax [21] was 93% and the Activity [22] was “Active”. The Activity [23] was “Active” and the inhibition [24] was “Active”.
`CCC[C@H](O)c1nc2ccccc2nc1/C=C/[C@@H](O)[C@@H](O)CCCC(=O)OC` was tested, and the Imax [18] was 30%, the IC50 [19] was 1 pM and the Imax [20] was 85%.
For `CCCCC[C@H](O)c1nc2ccccc2nc1/C=C/[C@@H](O)[C@@H](O)CCCC(=O)OC`, the Imax [18] was 25% and the Activity [21] was “inactive”.

Source: ChEMBL document CHEMBL5038597 (J Med Chem, 2021)
